Hits are enriched below; roughly 9.3% of the tested compounds scored in any of these assays.
PostGolgi yeast: phenotypic screen on post-Golgi transport, primary screen. post-Golgi transport phenotypic cell assay. inhibition, % at 10 µM. hit rate 0.9% among 98,000;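 further: yeast cells grown in 1536-well plates; yeast grown about 18 h at 30C before absorbance read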
PostGolgi ctrl: growth inhibition of yeast control strain, primary screen, counter-screen for post-Golgi transport modulator project. inhibition, % at 10 µM. efflux-deficient yeast background strain, growth absorbance A615, 16 h. hit rate 5% among 98,000. AID 738, 2007
D1 mod: D1 CRE-luciferase signal change, two-sided – cell-based, HEK293 D1, dopamine EC30, D1 allosteric modulator project, primary screen. D(1A) dopamine receptor (Homo sapiens), P21728. dopamine EC30 potentiation; actives deviate in either direction. B-score at 10 µM. hit rate 5.9% among 58,000. AID 641, 2007;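 active means luminescence count or its row- and column-corrected plate score outside the 99.7% band of the plate's sample wells, on either side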
Target sequence (P21728 whole entry, looked up): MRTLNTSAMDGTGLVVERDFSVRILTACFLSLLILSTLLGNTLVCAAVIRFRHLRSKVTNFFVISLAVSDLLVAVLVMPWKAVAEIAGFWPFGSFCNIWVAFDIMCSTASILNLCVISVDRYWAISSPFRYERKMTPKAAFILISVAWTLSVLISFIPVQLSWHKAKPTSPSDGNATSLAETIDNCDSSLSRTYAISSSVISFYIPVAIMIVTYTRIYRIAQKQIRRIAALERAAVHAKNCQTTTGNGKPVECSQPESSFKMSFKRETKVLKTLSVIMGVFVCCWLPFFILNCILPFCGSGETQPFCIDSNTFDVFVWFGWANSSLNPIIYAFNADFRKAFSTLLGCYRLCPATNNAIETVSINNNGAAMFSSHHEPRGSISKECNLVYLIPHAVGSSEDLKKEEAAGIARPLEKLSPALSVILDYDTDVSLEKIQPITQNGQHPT
Ecoli WT expand: growth inhibitors of wild-type E. coli, primary screen, strain BW25113, expanded library, OD600; OD600 absorbance; growth inhibition, % at 100 µM; hit rate 0.15% among 98,000; AID 710, 2007;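 active means growth inhibition above about 50% at one test dose, limit read from the data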;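 further: growth measured after 20 h incubation at 37 °C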
Ecoli tolC: growth inhibitors of E. coli tolC mutant, primary screen, strain BW25113 ΔtolC::kan, 384-well. OD615. growth inhibition, % at 10 µM (by protocol). hit rate 2.2% among 65,000;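 active means growth inhibition at or above a cutoff equal to the mean over every tested compound plus 3 SD, cut at about 60% in these data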;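 further: growth measured after 20 h incubation at 37 °C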
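Doses: one dose of 10 µM final / Material: E. coli BW25113 ΔtolC::kan, tolC deletion mutant strain / Buffer or medium: LB with kanamycin 50 µg/mL / Evaluation: percent growth inhibition / Detection: optical density read at 615 nm / Incubation: 37 °C, 20 h exposure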
hDAT+cocaine: changed hDAT dopamine uptake under cocaine IC80, either direction, primary screen, cocaine antagonist project, cell-based, LLC-PK1 hDAT, [14C]-dopamine uptake, MLSMR; Sodium-dependent dopamine transporter (Homo sapiens), Q01959; LLC-PK1 hDAT cells, [14C]-dopamine uptake with cocaine IC80; actives deviate in either direction; B-score at 10 µM; hit rate 1.3% among 110,000; AID 449768, 2010;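 active means Z score or B-score, a plate-position-corrected score, falls beyond the plate's 99.7% confidence bounds, in either direction; inactive means both scores lie inside the 99.7% bounds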
Each line names hits and unclear results; the compound was inactive in the other large screens; ! = not active in a repeat. Unless noted, no stated cut-off is given here; in the data, active means inhibition above about 30%; inactive means the rest.

Cc1cc2cc(CNC(=O)c3ccc(S(=O)(=O)N4CCOCC4)cc3)ccc2n1C	none (no result: D1 mod, Ecoli tolC)
CC(C)OCCCNC(=O)c1cc2c(=O)n(C)c3ccccc3c2n1C	PostGolgi ctrl 31.7
Cc1cccc(Cl)c1OCCCCn1ccnc1	none
O=C(O)CC(c1ccc(Cl)cc1)N1C(=O)CCC1=O (configuration not stated)	none
CCNc1nc(OC)nc(Oc2ccc(C(=O)OC)cc2)n1	none (no result: D1 mod, Ecoli tolC)
Cc1ccc(-c2cc(-c3ccc(Cl)cc3)c(C#N)c(N)n2)o1	none
COc1cc(CNC2CCCC2)cc(Cl)c1OCc1ccccc1F	none (no result: D1 mod, Ecoli tolC)
Cc1nnc(NC(=O)C2CCCN(S(=O)(=O)c3ccccc3C(F)(F)F)C2)s1 (configuration not stated)	PostGolgi ctrl 42
CCOc1ccc(-c2nc(-c3cccnc3)no2)cc1OCC	none (no result: D1 mod, Ecoli tolC)
O=[N+]([O-])c1ccc2c(c1)C(N1CCOCC1)/C(=C/COc1ccc(F)cc1)O2 (configuration not stated)	none (no result: D1 mod, Ecoli tolC)
COc1ccc(OCC(O)COc2ccc(C(=O)O)cc2)cc1 (configuration not stated)	hDAT+cocaine 2.7
Cc1ccc(S(=O)(=O)N2CCN(c3ccc4nnc(-c5ccccc5)n4n3)CC2)cc1	PostGolgi ctrl 34.2 (no result: D1 mod, Ecoli tolC)
O=C1O/C(=C/C(=O)N2CCOCC2)c2ccccc21	none (no result: PostGolgi yeast, PostGolgi ctrl, D1 mod, Ecoli WT expand, Ecoli tolC)
CCCCOC(=O)Nc1ccc(C(=O)OCCC)cc1	Ecoli tolC 67
CCn1c(COc2ccc(C)cc2)nnc1SCC(=O)C(C)(C)C	none
CCCn1c(SCC(=O)c2cc(C)c(C)cc2C)n[nH]c1=O	none (no result: D1 mod, Ecoli tolC)
Cc1ccc(NCc2nnc(SCc3ccc(C#N)cc3)n2Cc2ccco2)c(C)c1	PostGolgi yeast 49, PostGolgi ctrl 40, Ecoli tolC 61
Cn1c(=O)c2ncn(CC(=O)Nc3cccc(-c4nc5ccccc5s4)c3)c2n(C)c1=O	none (no result: D1 mod, Ecoli tolC)
N#Cc1ccc(CSc2nnc(COc3ccccc3)n2-c2ccccc2)cc1	none (no result: D1 mod, Ecoli tolC)
Cc1ccnc(SCCn2c(N3CCN(c4ccccc4)CC3)nc3c2c(=O)[nH]c(=O)n3C)n1	D1 mod -4.47
COC(=O)C1=C(C)N(CCCC(=O)O)C(=O)NC1c1ccccc1Cl (configuration not stated)	none (no result: PostGolgi yeast, PostGolgi ctrl, D1 mod, Ecoli WT expand, Ecoli tolC)
COc1ccc(C(=O)ON=C2CCN(c3ccc([N+](=O)[O-])cc3)CC2)cc1	PostGolgi ctrl 36 (no result: D1 mod, Ecoli tolC)
O=C(OCC(F)(F)C(F)F)c1ccccc1C(=O)Oc1ccc(F)cc1F	none
COC(=O)c1cc(=O)n2c(-c3ccccc3)csc2n1	none
Cc1ccc2cccc(Oc3nnnn3-c3ccccc3)c2n1	PostGolgi ctrl 30
Cc1ccc(C(=O)Nc2nc3ccccc3s2)s1	D1 mod -5.8 (no result: hDAT+cocaine)
COc1ccccc1OCC(=O)N(Cc1nc(-c2ccccc2)no1)C1CCCCC1	Ecoli tolC 61.7
Cc1ccc(-c2nnc(COc3cccc(-n4cnnn4)c3)o2)cc1	hDAT+cocaine -11 (no result: D1 mod)
O=C(/C=C/c1c(Cl)cccc1Cl)n1cccn1	none (no result: PostGolgi yeast, PostGolgi ctrl, D1 mod, Ecoli WT expand, Ecoli tolC)
CCn1c(=O)cc(SCC(=O)NCCN2CCN(Cc3ccccc3)CC2)c2ccccc21	PostGolgi ctrl 34
O=C(CC1SC(=O)N(Cc2cccc3ccccc23)C1=O)Nc1nccs1 (configuration not stated)	PostGolgi ctrl 33.0 (no result: D1 mod, Ecoli tolC)
COCCCn1c(SCc2cccc(C(F)(F)F)c2)nc2cc(OC)c(OC)cc2c1=N	PostGolgi ctrl 41.8 (no result: D1 mod, Ecoli tolC)
CN(C)c1nc2ccc(OCCN3CCCCC3)cc2s1	D1 mod -3.4
O=C(O)C1C2C=CC3(CN(Cc4ccncc4)C(=O)C13)O2 (configuration not stated)	hDAT+cocaine -8.7 (no result: D1 mod)
Cc1ccc2nc(SCC(=O)c3cc(C)n(C)c3C)[nH]c2c1	PostGolgi ctrl 32.9 (no result: D1 mod, Ecoli tolC)
CCCCCn1c(N2CCN(c3cccc(Cl)c3)CC2)nc2c1c(=O)[nH]c(=O)n2C	D1 mod 4.94
COc1cccc(Cn2c(Oc3cccc(C)c3)nc3c2c(=O)n(C)c(=O)n3C)c1	Ecoli tolC 83.7
COc1cc(OC)cc(C(=O)N(Cc2nc(-c3cccc(C)c3)no2)C(C)C)c1	Ecoli tolC 66.6
CCN1C(=S)SC(=O)C1=C1C=C(C)OC(C)=C1	none
O=C(CSc1nnc(-c2csc3c2CCCC3)o1)Nc1ccccc1	D1 mod -2.28
COc1ccc(CCN2C(=O)c3ccncc3C2=O)cc1OC	none (no result: D1 mod, Ecoli tolC)
CC(C)N(Cc1nc(-c2ccccc2)no1)C(=O)c1ccc2c(c1)OCO2	none
Cc1ccc(-c2nc3cc(C)ccc3o2)cc1	none
Cn1cc(Cl)c(C(=O)N2CCN(c3ncccn3)CC2)n1	none
c1ccc(-c2nnc3n2N=C(c2ccc4c(c2)OCO4)CS3)nc1	none (no result: D1 mod)
Cn1c(SCC(=O)Nc2nc3c(s2)CCCC3)nnc1-c1ccccc1	none
c1ccc(-c2nnc3sc(-c4csc5c4CCCC5)nn23)cc1	PostGolgi ctrl 75
CCn1cc(C(=O)O)c(=O)c2cc3c(cc21)OCO3	Ecoli tolC 100 (no result: PostGolgi yeast, PostGolgi ctrl, D1 mod, Ecoli WT expand, hDAT+cocaine)
CCCC(=O)c1ccc(N2CCN(C(=O)OCC)CC2)c(F)c1	none (no result: D1 mod)
NS(=O)(=O)c1cc2c(cc1C(F)(F)F)NC(Cc1ccccc1)NS2(=O)=O (configuration not stated)	none (no result: PostGolgi yeast, PostGolgi ctrl, Ecoli WT expand)
Cc1cc2n(n1)C(c1ccc(O)cc1)Nc1ccccc1-2 (configuration not stated)	none
COCCNC(=O)C1CCCN(c2ncccn2)C1 (configuration not stated)	none
O=C(CSc1nnc(Cc2ccccc2)o1)Nc1ccc2c(c1)OCO2	none (no result: D1 mod, Ecoli tolC)
CCCCCN=Cc1c(C)[nH]n(-c2nc3ccccc3s2)c1=O	hDAT+cocaine 2.5
Cc1ccc(CNc2nc3ccccc3s2)s1	D1 mod -2.4
Cc1cccc(C(C)(C)C)c1OCCn1ccnc1	Ecoli tolC 91.6
CCC(C(=O)N1CCc2ccccc2C1)n1nc(C)n2c(cc3occc32)c1=O (configuration not stated)	PostGolgi ctrl 30
Cn1c(=O)c2c(nc(N3CCCCC3)n2C)n(C)c1=O	none
C=CCN1C(c2ccc(OCC)cc2)=CS/C1=C(\C#N)c1nnc2n1CCCCC2	hDAT+cocaine 3.8!
CC(=O)c1sc(NC(=O)c2ccc(Cn3cc(Br)cn3)o2)nc1C	none (no result: D1 mod)
Fc1ccc(-n2nnc(-c3ncc[nH]3)n2)cc1	none (no result: PostGolgi yeast, PostGolgi ctrl, D1 mod, Ecoli WT expand, Ecoli tolC)
O=C(Cn1nc(-c2ccccc2)ccc1=O)NCCN1CCN(Cc2ccccc2)CC1	D1 mod -5

High-throughput results from PubChem.
